In brackets after ≈: the same amount, converted by molar mass.
Columns and labels:
[1] = tested on: Mycobacterium tuberculosis; experiment: Antitubercular activity against Mycobacterium tuberculosis H37Rv ATCC 27294 by BACTEC 960 assay; format: functional
[2] = Selectivity index, ratio of IC50 for african green monkey Vero cells to MIC for Mycobacterium tuberculosis H37Rv ATCC 27294; format: toxicity, cell-based; conditions: read-out: Selectivity Index
Summary of the method: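 Vero cells were seeded at ~4×10^5 cells/mL and grown 48 h at 37 °C in 5% CO2. […] MTT 0.5 mg/mL was added for 2 h and formazan dissolved in DMSO, with absorbance read at 570 nm to give IC50. SI = IC50 / H37Rv MIC (IC99).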

[3] = tested on: Vero; experiment: Cytotoxicity against african green monkey Vero cells after 48 hrs by MTT assay; format: cell-based; conditions: Chlorocebus sabaeus
[4] = Octanol-water partition co-efficient, log P of the compound by shake-flask method; format: physicochemical

| Structure (SMILES) | MIC [1] [µM] | also measured |
| --- | --- | --- |
| CCC(CC)=NNC(=O)c1ccncc1 | 0.097 (≈ 0.0199 µg/mL) |  |
| CCCCCCCCC(=O)NNC(=O)c1ccncc1 | 0.09 (≈ 0.025 µg/mL) |  |
| CCCCC/C(C)=N/NC(=O)c1ccncc1 | 0.129 (≈ 0.0301 µg/mL) |  |
| CC(C)/C=N\NC(=O)c1ccncc1 | 0.523 (≈ 0.1 µg/mL) |  |
| C/C=N/NC(=O)c1ccncc1 | 0.245 (≈ 0.04 µg/mL) |  |
| N/C(COc1ccc([N+](=O)[O-])cc1)=N/NC(=O)c1ccncc1 | 19.8 (≈ 6.25 µg/mL) |  |
| N/C(COc1ccc(Cl)cc1)=N\NC(=O)c1ccncc1 | 10.2 (≈ 3.12 µg/mL) |  |
| O=C(NNS(=O)(=O)c1ccc([N+](=O)[O-])cc1)c1ccncc1 | 186 (≈ 60 µg/mL) |  |
| CCN(CC)c1ccc(/C=N/NC(=O)c2ccncc2)cc1 | 2.02 (≈ 0.6 µg/mL) |  |
| O=C(N/N=C(\CO)C(O)C(O)C(O)CO)c1ccncc1 (configuration not stated) | 0.2 (≈ 0.0599 µg/mL) |  |
| Cc1cc(C(=O)NN)ccn1 | 5.2 (≈ 0.786 µg/mL) |  |
| NNC(=O)c1ccncc1N | 9.86 (≈ 1.5 µg/mL) |  |
| C/C(=N\NC(=O)c1ccncc1)c1cccc(CN(Cc2ccccc2)Cc2ccccc2)c1O | 1.3 (≈ 0.604 µg/mL) |  |
| O=C(NNC1CCC(c2ccccc2)CC1)c1ccncc1 (configuration not stated) | 0.44 (≈ 0.13 µg/mL) | selectivity ratio [2]: > 454; IC50 [3]: > 200 µM; logP [4]: 2.83 |
| CC(=O)NNC(=O)c1ccncc1 | 44.6 (≈ 8 µg/mL) |  |
| NNC(=O)c1ccnc(N)c1 | 14.5 (≈ 2.21 µg/mL) |  |
| COc1cc(C(=O)NN)ccn1 | 153 (≈ 25.6 µg/mL) |  |
| CCCCCCCCCC(=O)NNC(=O)c1ccncc1 | 0.38 (≈ 0.111 µg/mL) | selectivity ratio [2]: > 530; IC50 [3]: > 75 µM; logP [4]: 3.46 |
| O=Cc1ccc(/C=N/NC(=O)c2ccncc2)cc1 | 0.24 (≈ 0.0608 µg/mL) | selectivity ratio [2]: > 844; IC50 [3]: > 200 µM; logP [4]: 1.32 |
| C/C(=N/NC(=O)c1ccncc1)c1cccc(CN2CCNCC2)c1O | 8.61 (≈ 3.04 µg/mL) |  |
| O=C(N/N=C/c1ccc(CO)cc1)c1ccncc1 | 0.27 (≈ 0.0689 µg/mL) | selectivity ratio [2]: > 729; IC50 [3]: > 200 µM; logP [4]: 0.731 |
| C/C(=N\NC(=O)c1ccncc1)c1cccc(CN(C)C)c1O | 2.29 (≈ 0.715 µg/mL) |  |
| CCN(CC)c1cc(C(=O)NN)ccn1 | 717 (≈ 149 µg/mL) |  |
| NNC(=O)c1ccnc(I)c1 | 254 (≈ 66.8 µg/mL) |  |

| Structure (SMILES) | MIC [1] [µM] | also measured |
| --- | --- | --- |
| O=C(NNC1CCCCC1)c1ccncc1 | 22.8 (≈ 5 µg/mL) |  |
| O=CNNC(=O)c1ccncc1 | 18.2 (≈ 3 µg/mL) |  |
| CCn1cc(C(=O)O)c(=O)c2cc(F)c(N3CCN(Cc4cccc(/C(C)=N/NC(=O)c5ccncc5)c4O)C(C)C3)c(F)c21 (configuration not stated) | 0.9 (≈ 0.557 µg/mL) |  |
| CC(C)(C#N)NNC(=O)c1ccncc1 | 0.294 (≈ 0.06 µg/mL) |  |
| CCCCCCCCCC/C=N/NC(=O)c1ccncc1 | 1.04 (≈ 0.3 µg/mL) |  |
| Cc1cnccc1C(=O)NN | 1320 (≈ 200 µg/mL) |  |
| CCCCCC(C)C(=O)NNC(=O)c1ccncc1 (configuration not stated) | 3.04 (≈ 0.801 µg/mL) | logP [4]: 2.09 |
| NNC(=O)c1ccncc1 [ISONIAZID] | 0.146 (≈ 0.02 µg/mL) | selectivity ratio [2]: > 686; IC50 [3]: > 200 µM; logP [4]: -0.851 |
| Cc1cccc(OC/C(N)=N/NC(=O)c2ccncc2)c1 | 11 (≈ 3.12 µg/mL) |  |
| Cc1ccc(C)n1NC(=O)c1ccncc1 | 46.5 (≈ 10 µg/mL) |  |
| O=C(NNS(=O)(=O)c1ccccc1)c1ccncc1 | 10.8 (≈ 3 µg/mL) |  |
| C/C(=N/NC(=O)c1ccncc1)c1cccc(CN2CCN(Cc3ccc(F)cn3)CC2)c1O | 2.04 (≈ 0.944 µg/mL) |  |
| O=C(NN=C1CCCCC1)c1ccncc1 | 0.028 (≈ 0.00608 µg/mL) |  |
| CCCCN(CCCC)Cc1cccc(/C(C)=N/NC(=O)c2ccncc2)c1O | 4.43 (≈ 1.76 µg/mL) |  |
| CC1CCC(NNC(=O)c2ccncc2)CC1 (configuration not stated) | 21.4 (≈ 5 µg/mL) |  |
| O=C(NNC(=O)C(O)C(OC1OC(CO)C(O)C(O)C1O)C(O)CO)c1ccncc1 (configuration not stated) | 0.346 (≈ 0.155 µg/mL) |  |
| NNC(=O)c1ccnc(Cl)c1 | 392 (≈ 67.3 µg/mL) |  |
| CC(=O)C/C(C)=N/NC(=O)c1ccncc1 | 3.65 (≈ 0.8 µg/mL) |  |
| CCc1cc(C(=O)NN)ccn1 | 21.1 (≈ 3.49 µg/mL) |  |
| C/C(=N\NC(=O)c1ccncc1)c1cccc(CN2CCN(c3ccccn3)CC2)c1O | 0.88 (≈ 0.379 µg/mL) |  |
| CCCCCC/C=N/NC(=O)c1ccncc1 | 0.129 (≈ 0.0301 µg/mL) |  |
| NNC(=O)c1ccnc(Cc2ccccc2)c1 | 38.5 (≈ 8.75 µg/mL) |  |
| NNC(=O)c1ccnc([N+](=O)[O-])c1 | 371 (≈ 67.6 µg/mL) |  |
| O=C(NN=C1CCCC1)c1ccncc1 | 0.2 (≈ 0.0406 µg/mL) | selectivity ratio [2]: > 965; IC50 [3]: > 190 µM; logP [4]: 0.22 |

| Structure (SMILES) | MIC [1] [µM] | also measured |
| --- | --- | --- |
| CC(C)NNC(=O)c1ccncc1 [IPRONIAZID] | 2.23 (≈ 0.4 µg/mL) |  |
| NNC(=O)c1ccnc(F)c1 | 2.58 (≈ 0.4 µg/mL) |  |
| C/C(=N\NC(=O)c1ccncc1)c1cccc(CN2CCN(C)CC2)c1O | 3.36 (≈ 1.23 µg/mL) |  |
| CC1CCCC(NNC(=O)c2ccncc2)C1 (configuration not stated) | 17.1 (≈ 4 µg/mL) |  |
| O=C(N/N=C/c1ccc(Oc2ccccc2)cc1)c1ccncc1 | 0.95 (≈ 0.301 µg/mL) | logP [4]: 3.7 |
| CC(=O)Nc1cc(C(=O)NN)ccn1 | 2150 (≈ 418 µg/mL) |  |
| CCC(CC)NNC(=O)c1ccncc1 | 14.5 (≈ 3 µg/mL) |  |
| C/C(=N/NC(=O)c1ccncc1)c1cccc(CN2CCN(Cc3ccccn3)CC2)c1O | 0.87 (≈ 0.387 µg/mL) |  |
| NNC(=O)c1ccnc(Br)c1 | 69.4 (≈ 15 µg/mL) |  |
| CC(=O)Nc1ccc(/C=N\NC(=O)c2ccncc2)cc1 | 0.283 (≈ 0.0799 µg/mL) |  |
| C/C(=N\NC(=O)c1ccncc1)c1cccc(CN2CCCCC2)c1O | 4.61 (≈ 1.62 µg/mL) |  |
| O=C(NNC(=O)c1ccncc1)c1ccncc1 | 33 (≈ 8 µg/mL) |  |
| C=Cc1cc(C(=O)NN)ccn1 | 35 (≈ 5.71 µg/mL) |  |
| COC(=O)c1ccc(/C=N/NC(=O)c2ccncc2)cc1 | 1.06 (≈ 0.3 µg/mL) | logP [4]: 1.32 |
| O=C(NNC(O)C(Cl)(Cl)Cl)c1ccncc1 (configuration not stated) | 0.141 (≈ 0.0401 µg/mL) |  |
| CC(O)(NNC(=O)c1ccncc1)C(=O)O (configuration not stated) | 0.266 (≈ 0.0599 µg/mL) |  |
| CNC1C(OC2C(OC3C(O)C(O)C(NC(=N)N)C(O)C3NC(=N)N)OC(C)C2(O)/C=N\NC(=O)c2ccncc2)OC(CO)C(O)C1O (configuration not stated) | 0.214 (≈ 0.15 µg/mL) |  |
| N/C(COc1cccc(Cl)c1)=N\NC(=O)c1ccncc1 | 10.2 (≈ 3.12 µg/mL) |  |
| NNC(=O)c1ccnc(-c2ccccc2)c1 | 50 (≈ 10.7 µg/mL) |  |
| NNC(=O)c1ccnc(NN)c1 | 0.42 (≈ 0.0702 µg/mL) | selectivity ratio [2]: > 478; IC50 [3]: > 200 µM; logP [4]: -0.541 |
| CCCCCCCCCCCCNNC(=O)c1ccncc1 | 0.164 (≈ 0.0501 µg/mL) |  |
| O=C(NN=C1CCC(c2ccccc2)CC1)c1ccncc1 (configuration not stated) | 0.27 (≈ 0.0792 µg/mL) | selectivity ratio [2]: > 733; IC50 [3]: > 200 µM; logP [4]: 1.97 |
| C/C(=N\NC(=O)c1ccncc1)c1cccc(CN(c2ccccc2)c2ccccc2)c1O | 0.56 (≈ 0.244 µg/mL) |  |
| O=C(NNCc1ccco1)c1ccncc1 | 69.1 (≈ 15 µg/mL) |  |

| Structure (SMILES) | MIC [1] [µM] | also measured |
| --- | --- | --- |
| C/C(=N\NC(=O)c1ccncc1)c1cccc(CN2CCCC2)c1O | 2.2 (≈ 0.745 µg/mL) |  |
| Nc1ccc(S(=O)(=O)NNC(=O)c2ccncc2)cc1 | 2050 (≈ 600 µg/mL) |  |
| Cc1ccccc1OC/C(N)=N/NC(=O)c1ccncc1 | 44 (≈ 12.5 µg/mL) |  |
| C/C(=N\NC(=O)c1ccncc1)c1cccc(CN2CCN(c3cc4c(cc3F)c(=O)c(C(=O)O)cn4C3CC3)CC2)c1O | 1.26 (≈ 0.754 µg/mL) |  |
| O=C(NNC(=O)C(O)C(O)C(O)CO)c1ccncc1 (configuration not stated) | 0.501 (≈ 0.143 µg/mL) |  |
| C/C(=N\NC(=O)c1ccncc1)c1cccc(CN2CCOCC2)c1O | 3.57 (≈ 1.27 µg/mL) |  |
| O=C(N/N=C/C(O)C(O)C(O)CO)c1ccncc1 (configuration not stated) | 0.186 (≈ 0.0501 µg/mL) |  |
| CC(C)CNNC(=O)c1ccncc1 | 0.517 (≈ 0.0999 µg/mL) |  |
| Cc1ccc(OC/C(N)=N/NC(=O)c2ccncc2)cc1 | 22 (≈ 6.25 µg/mL) |  |
| CCCc1cc(C(=O)NN)ccn1 | 55.2 (≈ 9.89 µg/mL) |  |
| CCC(C)NNC(=O)c1ccncc1 (configuration not stated) | 2.07 (≈ 0.4 µg/mL) |  |
| CC1CCC(=NNC(=O)c2ccncc2)CC1 (configuration not stated) | 0.303 (≈ 0.0701 µg/mL) |  |
| C/C=C/CCCCCCC/C=N/NC(=O)c1ccncc1 | 0.522 (≈ 0.15 µg/mL) |  |
| CC(C)=NNC(=O)c1ccncc1 | 0.113 (≈ 0.02 µg/mL) |  |
| CCN(CC)CN(C)c1ccc(/C=N/NC(=O)c2ccncc2)cc1 | 0.236 (≈ 0.0801 µg/mL) |  |
| CCOc1cc(C(=O)NN)ccn1 | 450 (≈ 81.5 µg/mL) |  |
| CC(=O)NCc1cc(C(=O)NN)ccn1 | 243 (≈ 50.6 µg/mL) |  |
| O=C(N/N=C/c1cccc(CO)c1)c1ccncc1 | 0.47 (≈ 0.12 µg/mL) | selectivity ratio [2]: > 425; IC50 [3]: > 200 µM; logP [4]: 0.902 |
| CC(C)COc1ccc(/C=N/NC(=O)c2ccncc2)cc1 | 0.673 (≈ 0.2 µg/mL) |  |
| CCN(CC)Cc1cccc(/C(C)=N\NC(=O)c2ccncc2)c1O | 3.93 (≈ 1.34 µg/mL) |  |
| O=Cc1cccc(/C=N/NC(=O)c2ccncc2)c1 | 0.28 (≈ 0.0709 µg/mL) | selectivity ratio [2]: > 724; IC50 [3]: > 200 µM; logP [4]: 1.33 |
| CC(C)CCOc1ccc(/C=N/NC(=O)c2ccncc2)cc1 | 0.161 (≈ 0.0501 µg/mL) |  |

— ChEMBL document CHEMBL3259548, “Design, synthesis and biological evaluation of novel isoniazid derivatives with potent antitubercular activity” (Eur J Med Chem, 2014)
